According to ChEMBL document CHEMBL4673404, “Covalent Inhibition of Wild-Type HIV-1 Reverse Transcriptase Using a Fluorosulfate Warhead” (ACS Med Chem Lett, 2021):

Columns and labels:
[1] = Cytotoxicity against human MT2 cells assessed as cell growth inhibition after 5 days by MTT assay; assay type: cell-based; conditions: time 5 day
Outline: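 Human MT-2 T-cells were used in the same assay as the HIV-1 IIIB infection-protection test. CC50 was taken as the concentration inhibiting MT-2 cell growth by 50%, with measurements in triplicate.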

[2] = target: T1, Human immunodeficiency virus type 1 reverse transcriptase (Human immunodeficiency virus 1, UniProt Q72547); test: Inhibition of recombinant wild type HIV-1 reverse transcriptase using poly(rA)350/oligo(dT)16 as template/primer preincubated for 1 hr followed by substrate addition measured after 30 mins by pico-green reagent based fluorescence analysis
Outline: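 Recombinant wild-type HIV-1 RT preincubated 1 h with inhibitor or DMSO. Substrate of r(A)350 template and d(T)16 primer then added, 30 min at room temperature. Quenched with EDTA, product detected with PicoGreen by fluorescence (ex 485/em 520 nm). Triplicate runs, normalized to DMSO controls to give IC50.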

[3] = target: T1, Human immunodeficiency virus type 1 reverse transcriptase; test: Covalent inhibition of recombinant wild type HIV-1 reverse transcriptase using poly(rA)350/oligo(dT)16 as template/primer preincubated followed by substrate addition measured after 30 mins by pico-green reagent based fluorescence analysis
[4] = target: T1, Human immunodeficiency virus type 1 reverse transcriptase; test: Covalent inhibition of recombinant wild type HIV-1 reverse transcriptase using poly(rA)350/oligo(dT)16 as template/primer preincubated followed by substrate addition measured after 48 hrs by pico-green reagent based fluorescence analysis
Outline: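 Recombinant WT HIV-1 RT preincubated with inhibitor or DMSO control (1 h for line 3, 48 h for line 4). Substrate solution with r(A)350 template and d(T)16 primer then added, reacted 30 min at room temperature, and quenched with EDTA. Product quantified with PicoGreen by fluorescence (ex 485, em 520 nm). Triplicate runs, normalized to DMSO controls to give IC50.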

[5] = Covalent inhibition of HIV-1 reverse transcriptase Tyr181Cys mutant; parameters: species or system Human immunodeficiency virus 1

| SMILES | CC50 at 120 h [1] | IC50 [2] | IC50 [3] | IC50 [4] | IC50 [5] |
| --- | --- | --- | --- | --- | --- |
| N#C/C=C/c1cc(Cl)cc(Oc2ccc(Cl)cc2OCCn2ccc(=O)[nH]c2=O)c1 | 10 µM | 0.003 µM |  |  |  |
| N#Cc1cc(Cl)cc(Oc2cc(OS(=O)(=O)F)ccc2OCCn2ccc(=O)[nH]c2=O)c1 | 100 µM |  |  |  |  |
| Cn1c(=O)ccn(CCOc2cc(OS(=O)(=O)F)ccc2Oc2cc(Cl)cc(C#N)c2)c1=O | 40 µM |  | 0.246 µM |  |  |
| N#Cc1cc(Cl)cc(Oc2ccc(S(=O)(=O)F)cc2OCCn2ccc(=O)[nH]c2=O)c1 | 90 µM |  | 5 µM |  |  |
| N#Cc1cc(Cl)cc(Oc2ccc(OS(=O)(=O)F)cc2OCCn2ccc(=O)[nH]c2=O)c1 | 66 µM |  | 0.103 µM | 0.163 µM | 0.045 µM |
| N#Cc1ccc2c(Oc3ccc(OS(=O)(=O)F)cc3OCCn3ccc(=O)[nH]c3=O)cc(Cl)cc2c1 | 15 µM |  | 0.0147 µM |  |  |
| N#Cc1cc(Cl)cc(Oc2cc(OS(=O)(=O)F)ccc2Cl)c1 | 78 µM |  | 0.833 µM |  |  |
| N#Cc1cc2c(Oc3ccc(OS(=O)(=O)F)cc3OCCn3ccc(=O)[nH]c3=O)cc(Cl)cn2c1 | 26 µM |  | 0.0424 µM |  | 0.041 µM |
| N#C/C=C/c1cc(Cl)cc(Oc2ccc(OS(=O)(=O)F)cc2OCCn2ccc(=O)[nH]c2=O)c1 | 45 µM |  | 0.119 µM |  |  |
| N#C/C=C/c1cc(F)cc(Oc2ccc(OS(=O)(=O)F)cc2OCCn2ccc(=O)[nH]c2=O)c1 | 42 µM |  | 0.15 µM |  |  |
| Cn1c(=O)ccn(CCOc2cc(OS(=O)(=O)F)ccc2Oc2cccn3cc(C#N)cc23)c1=O | 75 µM |  | 0.164 µM | 1.11 µM | 0.202 µM |
| N#Cc1cc(Cl)cc(Oc2ccc(OS(=O)(=O)F)cc2Cl)c1 | 50 µM |  | 4.9 µM |  |  |
| N#Cc1ccc2c(Oc3ccc(OS(=O)(=O)F)cc3OCCn3ccc(=O)[nH]c3=O)cccc2c1 | 62 µM |  | 0.0823 µM |  |  |
| N#Cc1cc2c(Oc3ccc(OS(=O)(=O)F)cc3OCCn3ccc(=O)[nH]c3=O)cc(F)cn2c1 | 55 µM |  | 0.064 µM | 0.429 µM | 0.063 µM |
| Cn1c(=O)ccn(CCOc2cc(S(=O)(=O)F)ccc2Oc2cc(Cl)cc(C#N)c2)c1=O | 60 µM |  | 0.375 µM |  |  |
| Cc1ccnc2c1NC(=O)c1cccnc1N2C1CC1 [NEVIRAPINE] | > 100 µM |  |  |  |  |
| Cc1cc(/C=C/C#N)cc(C)c1Nc1ccnc(Nc2ccc(C#N)cc2)n1 [RILPIVIRINE] | 8 µM |  | 0.038 µM |  |  |
